We go through 19 compounds from ChEMBL document CHEMBL5335771, “Thioxanthenone-based derivatives as multitarget therapeutic leads for Alzheimer's disease” (Eur J Med Chem, 2023).

Assay [1] concerns the target T1, Microtubule-associated protein tau (Homo sapiens, UniProt P10636). Nature of the assay: Inhibition of tau (unknown origin) aggregation expressed in Escherichia coli BL21 (DE3). The gist of the method: (§1)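 E. coli BL21(DE3) carrying pTARA (T7 RNA polymerase under PBAD) and pRKT42 (four-repeat tau) grown at 37 °C in M9 with 0.5% glucose, antibiotics and 250 μM ThS to OD600 0.6. […] ThS fluorescence ex 430/em 485 nm, normalized to tau-expressing cells (100%) and non-expressing cells (0%); OD600 checked for growth.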
Target sequence in this assay (P10636 whole entry): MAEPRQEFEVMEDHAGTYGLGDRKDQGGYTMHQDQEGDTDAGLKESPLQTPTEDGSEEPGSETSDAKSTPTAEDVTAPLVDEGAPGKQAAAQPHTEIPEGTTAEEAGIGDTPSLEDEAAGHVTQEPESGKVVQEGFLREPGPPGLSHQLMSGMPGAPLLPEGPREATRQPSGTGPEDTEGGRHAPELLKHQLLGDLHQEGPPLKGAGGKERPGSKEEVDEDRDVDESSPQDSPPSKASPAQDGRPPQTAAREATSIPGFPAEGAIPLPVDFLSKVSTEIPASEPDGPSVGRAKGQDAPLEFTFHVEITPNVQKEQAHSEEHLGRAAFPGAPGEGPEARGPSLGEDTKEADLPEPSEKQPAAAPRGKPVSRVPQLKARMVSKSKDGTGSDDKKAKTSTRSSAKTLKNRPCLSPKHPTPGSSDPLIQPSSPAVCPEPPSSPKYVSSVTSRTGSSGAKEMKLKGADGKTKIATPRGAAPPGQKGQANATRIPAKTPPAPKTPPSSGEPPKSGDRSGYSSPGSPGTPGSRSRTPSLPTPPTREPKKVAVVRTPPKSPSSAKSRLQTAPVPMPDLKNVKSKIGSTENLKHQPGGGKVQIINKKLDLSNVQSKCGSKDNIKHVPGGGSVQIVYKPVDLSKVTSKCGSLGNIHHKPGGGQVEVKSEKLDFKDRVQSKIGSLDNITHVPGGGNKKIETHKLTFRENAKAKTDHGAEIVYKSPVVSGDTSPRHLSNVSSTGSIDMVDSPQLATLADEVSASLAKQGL

Assay [2] has as its target Amyloid-beta precursor protein (Homo sapiens, UniProt P05067). Nature of the assay: Inhibition of amyloid beta 40 peptide (unknown origin) aggregation incubated for 2 hr by ThT fluorescence based spectrofluorimetric analysis. In outline:
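Aβ40 peptide aggregation enhanced with 2% HFIP; thioflavin T fluorescence read-out; run in triplicate.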

The target of assay [3] is Cholinesterase (Homo sapiens, UniProt P06276). Description: Inhibition of human recombinant BChE using acetylthiocholine iodide as substrate preincubated for 20 mins followed by substrate addition by DTNB reagent based Ellman's method. The gist of the method:
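Human BChE was assayed by the Ellman spectrophotometric method. IC50 values are means of three independent experiments, each run in triplicate.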

The target of assay [4] is Acetylcholinesterase (Homo sapiens, UniProt P22303). Description: Inhibition of human recombinant AChE using acetylthiocholine iodide as substrate preincubated for 20 mins followed by substrate addition by DTNB reagent based Ellman's method.
The target of assay [5] is Acetylcholinesterase (Electrophorus electricus, UniProt O42275). Nature of the assay: Inhibition of electric eel AChE using acetylthiocholine iodide as substrate preincubated for 20 mins followed by substrate addition by DTNB reagent based Ellman's method.
Assay [6] addresses Cholinesterase (Equus caballus, UniProt P81908). Description: Inhibition of equine serum BChE using butyrylthiocholine iodide as substrate preincubated for 20 mins followed by substrate addition by DTNB reagent based Ellman's method. It counts as cell-free.
Assay [7] deals with T1, Microtubule-associated protein tau. Nature of the assay: Inhibition of tau (unknown origin) aggregation expressed in Escherichia coli BL21 (DE3) at 10 uM relative to control. In outline:
as §1
Target sequence in this assay (P10636 whole entry): as above

For assay [8] the target is unchanged. Nature of the assay: Inhibition of PHF6 peptide (unknown origin) aggregation at 10 uM measured after 3 hrs by thioflavin T fluorescence based fluorimetric analysis relative to control.
Target sequence in this assay (P10636 whole entry, looked up): as the sequence (P10636 whole entry) above

Chain of Cholinesterase (Equus caballus, UniProt P81908) (P81908 whole entry): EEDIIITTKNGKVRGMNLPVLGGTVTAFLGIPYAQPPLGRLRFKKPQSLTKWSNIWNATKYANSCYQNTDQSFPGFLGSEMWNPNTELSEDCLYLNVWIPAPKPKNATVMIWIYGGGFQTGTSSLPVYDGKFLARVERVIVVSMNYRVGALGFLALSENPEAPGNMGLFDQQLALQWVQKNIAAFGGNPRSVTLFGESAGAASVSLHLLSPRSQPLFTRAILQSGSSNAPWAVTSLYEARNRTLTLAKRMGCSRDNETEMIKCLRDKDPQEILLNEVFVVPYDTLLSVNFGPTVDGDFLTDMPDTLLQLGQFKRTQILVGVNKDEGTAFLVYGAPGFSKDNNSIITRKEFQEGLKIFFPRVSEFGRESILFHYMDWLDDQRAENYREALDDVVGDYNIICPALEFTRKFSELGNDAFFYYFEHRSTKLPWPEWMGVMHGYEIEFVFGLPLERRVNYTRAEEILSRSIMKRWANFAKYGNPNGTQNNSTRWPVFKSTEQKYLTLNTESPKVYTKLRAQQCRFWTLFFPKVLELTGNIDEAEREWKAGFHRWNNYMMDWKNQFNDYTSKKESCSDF
Chain of Acetylcholinesterase (Homo sapiens, UniProt P22303) (P22303 whole entry): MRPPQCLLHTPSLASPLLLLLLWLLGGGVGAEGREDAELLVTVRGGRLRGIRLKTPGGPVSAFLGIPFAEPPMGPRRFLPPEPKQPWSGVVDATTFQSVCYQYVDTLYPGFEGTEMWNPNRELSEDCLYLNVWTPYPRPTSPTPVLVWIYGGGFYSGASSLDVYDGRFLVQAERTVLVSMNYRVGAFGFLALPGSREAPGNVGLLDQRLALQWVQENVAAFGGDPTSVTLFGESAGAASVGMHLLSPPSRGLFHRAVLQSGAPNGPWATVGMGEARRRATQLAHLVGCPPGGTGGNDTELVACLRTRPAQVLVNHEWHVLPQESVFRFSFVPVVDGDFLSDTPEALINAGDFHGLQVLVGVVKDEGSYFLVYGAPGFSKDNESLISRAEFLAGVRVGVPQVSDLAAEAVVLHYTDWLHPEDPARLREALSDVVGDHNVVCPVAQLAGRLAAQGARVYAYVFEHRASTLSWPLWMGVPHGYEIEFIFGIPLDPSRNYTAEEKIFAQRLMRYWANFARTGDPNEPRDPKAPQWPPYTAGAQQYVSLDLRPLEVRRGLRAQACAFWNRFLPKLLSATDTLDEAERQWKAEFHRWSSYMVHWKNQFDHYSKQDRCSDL
Chain of Acetylcholinesterase (Electrophorus electricus, UniProt O42275) (O42275 whole entry): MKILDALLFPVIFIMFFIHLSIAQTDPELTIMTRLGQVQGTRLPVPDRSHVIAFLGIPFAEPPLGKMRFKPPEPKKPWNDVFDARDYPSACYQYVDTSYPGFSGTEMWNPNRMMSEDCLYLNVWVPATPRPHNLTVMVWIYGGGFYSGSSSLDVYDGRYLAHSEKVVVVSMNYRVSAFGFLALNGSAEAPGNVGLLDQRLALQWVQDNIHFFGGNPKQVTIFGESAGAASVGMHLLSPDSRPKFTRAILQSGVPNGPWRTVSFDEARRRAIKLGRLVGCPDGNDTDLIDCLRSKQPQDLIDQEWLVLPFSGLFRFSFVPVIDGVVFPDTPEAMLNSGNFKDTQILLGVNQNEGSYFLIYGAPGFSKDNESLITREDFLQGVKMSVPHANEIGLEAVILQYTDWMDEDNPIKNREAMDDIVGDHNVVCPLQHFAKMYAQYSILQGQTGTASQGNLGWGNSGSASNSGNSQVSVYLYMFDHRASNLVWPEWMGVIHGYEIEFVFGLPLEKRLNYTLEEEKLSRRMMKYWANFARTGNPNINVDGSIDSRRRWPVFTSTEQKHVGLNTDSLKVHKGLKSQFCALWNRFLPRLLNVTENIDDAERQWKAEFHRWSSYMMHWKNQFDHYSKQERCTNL
Chain of Amyloid-beta precursor protein (P05067 whole entry): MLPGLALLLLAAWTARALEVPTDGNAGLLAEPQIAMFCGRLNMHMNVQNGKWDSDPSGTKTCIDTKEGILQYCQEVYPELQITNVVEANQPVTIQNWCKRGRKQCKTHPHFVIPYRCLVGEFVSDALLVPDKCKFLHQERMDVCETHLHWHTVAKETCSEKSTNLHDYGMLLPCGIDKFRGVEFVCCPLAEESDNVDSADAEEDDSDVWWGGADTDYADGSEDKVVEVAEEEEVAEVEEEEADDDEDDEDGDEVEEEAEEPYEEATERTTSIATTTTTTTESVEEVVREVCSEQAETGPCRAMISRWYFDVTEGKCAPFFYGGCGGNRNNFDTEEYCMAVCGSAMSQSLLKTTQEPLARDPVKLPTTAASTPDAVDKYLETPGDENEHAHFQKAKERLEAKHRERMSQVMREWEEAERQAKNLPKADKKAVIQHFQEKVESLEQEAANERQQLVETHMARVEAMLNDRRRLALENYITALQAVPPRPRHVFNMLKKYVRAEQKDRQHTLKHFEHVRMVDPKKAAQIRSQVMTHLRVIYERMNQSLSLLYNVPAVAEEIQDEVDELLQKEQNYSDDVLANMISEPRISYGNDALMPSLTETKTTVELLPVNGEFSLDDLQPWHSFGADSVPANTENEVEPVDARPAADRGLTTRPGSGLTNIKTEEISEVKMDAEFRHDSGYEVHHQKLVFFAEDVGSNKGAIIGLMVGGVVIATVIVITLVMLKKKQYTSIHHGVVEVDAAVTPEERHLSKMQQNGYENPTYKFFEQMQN
Chain of Cholinesterase (Homo sapiens, UniProt P06276) (P06276 whole entry): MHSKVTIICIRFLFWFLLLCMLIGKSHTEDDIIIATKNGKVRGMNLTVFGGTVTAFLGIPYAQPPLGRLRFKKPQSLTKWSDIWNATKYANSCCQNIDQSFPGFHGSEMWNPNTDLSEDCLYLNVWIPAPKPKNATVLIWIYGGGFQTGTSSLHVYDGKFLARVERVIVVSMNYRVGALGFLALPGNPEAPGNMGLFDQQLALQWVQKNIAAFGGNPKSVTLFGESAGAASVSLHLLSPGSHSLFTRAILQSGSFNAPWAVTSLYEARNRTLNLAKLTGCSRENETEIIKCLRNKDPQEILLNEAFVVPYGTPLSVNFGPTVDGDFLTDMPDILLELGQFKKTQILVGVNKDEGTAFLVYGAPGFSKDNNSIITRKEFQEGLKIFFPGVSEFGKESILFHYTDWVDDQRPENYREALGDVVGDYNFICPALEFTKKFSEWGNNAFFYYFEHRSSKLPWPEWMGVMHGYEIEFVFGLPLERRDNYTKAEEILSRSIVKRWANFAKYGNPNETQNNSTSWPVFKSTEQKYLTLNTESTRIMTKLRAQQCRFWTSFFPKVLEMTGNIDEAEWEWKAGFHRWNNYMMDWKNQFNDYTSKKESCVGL

Regarding `Cc1ccc(NC[C@@H]2CCCN3CCCC[C@H]23)c2c(=O)c3cc(O)ccc3sc12`, the results for the IC50 in assay [1] and in assay [2] were 9.1 µM and 5.9 µM, respectively.
Take `Nc1ccc(NC[C@@H]2CCCN3CCCC[C@H]23)c2c(=O)c3ccccc3sc12`: the half-inhibitory concentration (IC50) was determined as 8.6 µM in assay [1] and 14 µM in assay [2].
As for `Cc1ccc(NCC[C@@H]2CCCN3CCCC[C@H]23)c2c(=O)c3cc(O)ccc3sc12`, the IC50 in assay [1] was 8.9 µM; in assay [2] it was 2.4 µM; on Cholinesterase [3] it was 0.9 µM; on Acetylcholinesterase [4], 4.26 µM; against Acetylcholinesterase [5], 3.2 µM; against Cholinesterase [6], 0.16 µM.
`Nc1ccc(NCCC[C@@H]2CCCN3CCCC[C@H]23)c2c(=O)c3ccccc3sc12` registered a half-maximal inhibitory concentration (IC50) in assay [2] of 1.3 µM. This compound also registered an inhibition in assay [7] of 26%.
`CCN(CC)CCCNc1ccc(N)c2sc3ccc(OC)cc3c(=O)c12` returned a half-maximal inhibitory concentration (IC50) in assay [2] of 21 µM. Also, the inhibition was 24% in assay [7] and over 80% in assay [8].
With `CCN(CC)CCCNc1ccc([N+](=O)[O-])c2sc3ccc(OC)cc3c(=O)c12`, the IC50 in assay [1] came to 4.8 µM; in assay [2], 17 µM.
Regarding `COc1ccc2sc3c([N+](=O)[O-])ccc(NCC[C@@H]4CCCN5CCCC[C@H]45)c3c(=O)c2c1`, the IC50 was determined as 6.9 µM in assay [1]; 9.1 µM in assay [2]; 1.82 µM on Cholinesterase [3]; 4.75 µM on Acetylcholinesterase [4]; 2.3 µM on Acetylcholinesterase [5]; 0.15 µM against Cholinesterase [6].
Turning to `COc1ccc2sc3c(C)ccc(NCC[C@@H]4CCCN5CCCC[C@H]45)c3c(=O)c2c1`, the IC50 in assay [1] was 14 µM; in assay [2], 2.4 µM; on Cholinesterase [3], 0.71 µM; at Acetylcholinesterase [4], 3.59 µM; on Acetylcholinesterase [5] it was 5.1 µM; against Cholinesterase [6], 0.14 µM.
For `COc1ccc2sc3c([N+](=O)[O-])ccc(NC[C@@H]4CCCN5CCCC[C@H]45)c3c(=O)c2c1`, 11 µM corresponded to half-maximal inhibition in assay [2] (IC50). The inhibition in assay [7] is 32%.
For `COc1ccc2sc3c(N)ccc(NCC[C@@H]4CCCN5CCCC[C@H]45)c3c(=O)c2c1`, the IC50 in assay [2] is 13 µM; at Cholinesterase [3], 0.99 µM; at Acetylcholinesterase [4], 2.4 µM; at Acetylcholinesterase [5], 1.9 µM; against Cholinesterase [6] it was 0.15 µM. In assay [7], the inhibition was found to be 33%.
With `COc1ccc2sc3c([N+](=O)[O-])ccc(NCCC[C@@H]4CCCN5CCCC[C@H]45)c3c(=O)c2c1`, the IC50 in assay [1] was 3 µM; in assay [2] it was 7.9 µM; at Cholinesterase [3], 7.31 µM; on Acetylcholinesterase [4], 1.75 µM; on Acetylcholinesterase [5], 0.12 µM; at Cholinesterase [6] it was 2 µM.
In assay [2], `Cc1ccc(NCCC[C@@H]2CCCN3CCCC[C@H]23)c2c(=O)c3ccccc3sc12` came in with an IC50 of 4.3 µM. The compound also had an inhibition in assay [7] of 26%.
Consider `Cc1ccc(NCCCSC[C@@H]2CCCN3CCCC[C@H]23)c2c(=O)c3ccccc3sc12`, for which the IC50 in assay [1] came to 20 µM; in assay [2], 4.3 µM; on Cholinesterase [3], 0.007 µM; at Acetylcholinesterase [4], 7.84 µM; at Acetylcholinesterase [5], 0.18 µM; on Cholinesterase [6], 0.088 µM.
For `O=c1c2ccccc2sc2c([N+](=O)[O-])ccc(NC[C@@H]3CCCN4CCCC[C@H]34)c12`, the IC50 in assay [1] was 15 µM; in assay [2], 20 µM.
`Cc1ccc(NCCC[C@@H]2CCCN3CCCC[C@H]23)c2c(=O)c3cc(O)ccc3sc12`: the IC50 in assay [1] was 7.3 µM; in assay [2] it was 2.9 µM. This compound also came in with an inhibition in assay [8] of over 80%.
In the case of `Cc1ccc(NC[C@@H]2CCCN3CCCC[C@H]23)c2c(=O)c3ccccc3oc12`, the IC50 in assay [2] is 48 µM. Moreover, the inhibition in assay [7] amounted to 35%.
`COc1ccc2sc3c(C)ccc(NC[C@@H]4CCCN5CCCC[C@H]45)c3c(=O)c2c1`: the IC50 in assay [1] is 5.5 µM; in assay [2], 4.3 µM.
As for `CCCN(SC[C@H]1CCCN2CCCC[C@H]12)C1=C(Cl)C(=O)c2ccccc2C1=O`, the midpoint of inhibition in assay [2], the IC50, lay at 61 µM.
In the case of `Cc1ccc(NCCC[C@@H]2CCCN3CCCC[C@H]23)c2c(=O)c3ccccc3oc12`, the IC50 in assay [1] was found to be 23 µM; in assay [2], 13 µM; at Cholinesterase [3], 0.3 µM; at Acetylcholinesterase [4] it was 8.81 µM; at Acetylcholinesterase [5], 0.14 µM; on Cholinesterase [6], 0.37 µM.
